# Published values from different studies.
# Protocols differ between the studies behind these lines.
# Target: Tyrosine-protein kinase CSK (CSK, Homo sapiens, UniProt P41240)
SMILES,effect on,mode,technique,cells,tested at,endpoint,value
CS(=O)(=O)CCNCc1ccc(-c2ccc3ncnc(Nc4ccc(OCc5cccc(F)c5)c(Cl)c4)c3c2)o1,enzyme activity,inhibitor,,,0.5 µM,remaining activity,106%
Cn1nc(C(F)(F)F)cc1-c1cnc(N2CCc3cc(S(=O)(=O)Nc4c(F)cc(Cl)cc4F)cc(N4CCCC4=O)c32)nc1,cell-free assay,,competition with immobilised ligand,,1 µM,remaining binding,93%
Cc1ccc(C(=O)NCc2ccsc2)cc1C#Cc1cn(C(C)C)c2ncnc(N)c12,enzyme activity,inhibitor,,,1 µM,activity vs control,26%
COc1cc2ncnc(Nc3ccc(Oc4ccccc4)c(C)c3C)c2cc1OC,enzyme activity,inhibitor,,,1 µM,inhibition,49%
Nc1nc(Nc2ccccc2)sc1C(=O)c1c(F)cccc1F,enzyme activity,inhibitor,,,10 µM,remaining activity,90%
Cn1cc(Cl)c2c(Oc3c(F)cc(Nc4cc(Cl)nc(N)n4)cc3F)ccnc21,cell-free assay,,competition with immobilised ligand,,0.1 µM,remaining binding,100%
N#CCCc1ccc2c(c1)-c1[nH]c3ccc([N+](=O)[O-])cc3c1CC(=O)N2,cell-free assay,,,,0.5 µM,remaining signal,96.3%
C[C@H](c1cccc(C#N)c1)n1cc(Cl)cc(C(N)=O)c1=N,cell-free assay,,competition with immobilised ligand,,1 µM,remaining binding,100%
Cc1ccc(NC(=O)c2ccc(C)c(C(F)(F)F)c2)cc1C#Cc1nn(C2CCC(O)CC2)c2ncnc(N)c12 (centres unmarked),cell-free assay,inhibitor,,,10 µM,remaining signal,-1%
CC(C)(O)[C@H]1CC[C@H](Nc2ccc3ncc(-c4cccc(C(F)(F)F)c4)n3n2)CC1,enzyme activity,inhibitor,,,1 µM,remaining activity,95.3%
COc1cc(Nc2cnc(C#N)c(O[C@H](C)CN(C)C)n2)ncc1-c1cnn(C)c1,enzyme activity,inhibitor,radiometric,,10 µM,remaining activity,94%
CCCOc1ccc([C@@H]2[C@@H](C(=O)O)[C@H](c3ccc4c(c3)OCO4)CN2CC(=O)Nc2c(CC)cccc2CC)cc1,cell-free assay,,competition with immobilised ligand,,1 µM,remaining binding,91%
CN(c1ncccc1CNc1nc(Nc2ccc3c(c2)CC(=O)N3)ncc1C(F)(F)F)S(C)(=O)=O,enzyme activity,inhibitor,,,1 µM,inhibition,29.1%
CCN1CCN(Cc2ccc(NC(=O)c3ccc(C)c(Oc4ccnc5[nH]ccc45)c3)cc2C(F)(F)F)CC1,target engagement in cells,inhibitor,chemoproteomics,A-375,0.5 µM,inhibition,-14.9%
Nc1ncnc2occ(-c3ccc(NC(=O)Nc4cc(C(F)(F)F)ccc4F)cc3)c12,enzyme activity,inhibitor,,,20 µM,remaining activity,2%
O=C(Nc1cnn(-c2csc(C(=O)NC3COC3)c2)c1)Nc1ccccc1Cl,enzyme activity,inhibitor,,,5 µM,remaining activity,99.2%
CC(=O)N1CCC(c2ccc(C(=O)NC(=N)N)cc2C(F)(F)F)CC1,cell-free assay,,competition with immobilised ligand,,1 µM,remaining binding,100%
Cn1c(=O)n(-c2ccc(C(C)(C)C#N)cc2)c2c3cc(-c4cnc5ccccc5c4)ccc3ncc21,enzyme activity,inhibitor,,,10 µM,remaining activity,100%
O=C(CSc1nc2nccnc2c(=O)n1CCc1ccccc1)Nc1nccs1,enzyme activity,inhibitor,,,10 µM,inhibition,6%
CNC(=O)c1cc(Oc2ccc(NC(=O)Nc3ccc(Cl)c(C(F)(F)F)c3)cc2)ccn1,enzyme activity,inhibitor,,,10 µM,inhibition,22%
O=C1c2ccccc2-c2n[nH]c3cccc1c23,enzyme activity,inhibitor,,,0.5 µM,activity vs control,95.6%
Cc1ccc(Nc2nccc(N(C)c3ccc4c(C)n(C)nc4c3)n2)cc1S(N)(=O)=O,enzyme activity,inhibitor,,,10 µM,inhibition,24%
CC(C)(C)c1nc(-c2cccc(NS(=O)(=O)c3c(F)cccc3F)c2F)c(-c2ccnc(N)n2)s1,enzyme activity,inhibitor,radiometric,,1 µM,remaining activity,34%
Cc1c[nH]c2nccc(Oc3c(F)cc(Nc4cc(Cl)nc(N)n4)cc3F)c12,cell-free assay,,competition with immobilised ligand,,0.1 µM,remaining binding,87%
O=C1Nc2ccc(Cl)cc2C1=Cc1cc(Cl)c(O)c(Cl)c1,enzyme activity,inhibitor,,,0.5 µM,remaining activity,85%
Cn1nc(C(=O)NCc2ccc(C(=O)O)cc2)cc1-c1ccc2[nH]ccc2c1,cell-free assay,,competition with immobilised ligand,,0.1 µM,remaining binding,94%
FC(F)(F)Oc1cccc(-c2cnc3ccc(-c4ccncc4)nn23)c1,enzyme activity,inhibitor,radiometric,,1 µM,activity vs control,97%
CC/C(=N\NC(=O)NCc1cccc(O)c1)c1ccc(O)c(C)c1O,enzyme activity,inhibitor,,,0.1 µM,inhibition,-4.9%
Cc1sc(C(=O)NC2COC2)cc1-n1cc(NC(=O)Nc2c(F)cccc2Cl)cn1,enzyme activity,inhibitor,,,10 µM,remaining activity,98%
CCN(CC)CCNC(=O)c1c(C)[nH]c(/C=C2\C(=O)Nc3ccc(F)cc32)c1C,enzyme activity,inhibitor,,,10 µM,inhibition,10%
Cc1cc(NC(=O)c2cccc3cc(-c4cccc5[nH]nc(N)c45)ccc23)ccc1F,enzyme activity,inhibitor,,,0.1 µM,activity vs control,97%
CNC(=O)Nc1ccc2c(c1)[C@@]1(CC2)OC(=O)N(CC(=O)N(Cc2ccc(F)cc2)[C@@H](C)C(F)(F)F)C1=O,cell-free assay,,competition with immobilised ligand,,1 µM,remaining binding,100%
